According to ChEMBL document CHEMBL1275447 (Antimicrob Agents Chemother, 2008):
Values after ≈ are worked out from the molar mass of the structure shown. Active and inactive are the calls of the source. No cut-off for these calls is given here.

What was measured:
Pseudomonas aeruginosa [1] = experiment: Antibacterial activity against Pseudomonas aeruginosa isolate 886 by microdilution method; format: functional
[2] = fT>MIC in neutropenic mouse infected with Pseudomonas aeruginosa isolate 968 at 500 mg administered as 4 hr infusion; format: functional
Method in brief: (§1)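 Mouse fT>MIC was modelled with first-order one-compartment serum PK and 25.2% binding. Mice were neutropenic (cyclophosphamide) with uranyl nitrate renal impairment. Subcutaneous doses were 5.5, 2.25, 4.5, 4.5, 4.5, 4.5, 0.75, 0.375 mg/kg at 0, 0.5, 1.5, 2.5, 3.5, 4.5, 6, 7.5 h per 8-h interval over 24 h.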

[3] = fT>MIC in neutropenic mouse infected with Pseudomonas aeruginosa isolate 886 at 500 mg administered as 1 hr infusion; format: functional
Method in brief: (§2)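 Free-drug time above MIC simulated from one-compartment mouse serum PK (25.2% protein binding). The mice were cyclophosphamide-neutropenic and uranyl nitrate-renally impaired. Regimen was subcutaneous 10, 15, 2.5, 1.25, 0.5, 0.25 mg/kg at 0, 0.5, 2.5, 4, 5.5, 7 h, repeated every 8 h over 24 h.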

[4] = fT>MIC in neutropenic mouse infected with Pseudomonas aeruginosa isolate 935 at 500 mg administered as 4 hr infusion; format: functional; method in brief: as §1
[5] = fT>MIC in neutropenic mouse infected with Pseudomonas aeruginosa isolate 1050 at 500 mg administered as 1 hr infusion; format: functional; method in brief: as §2
[6] = fT>MIC in neutropenic mouse infected with Pseudomonas aeruginosa isolate 1006 at 500 mg administered as 4 hr infusion; format: functional
[7] = fT>MIC in human infected with Pseudomonas aeruginosa isolate 886 at 500 mg administered as 4 hr infusion; format: functional
Pseudomonas aeruginosa [8] = experiment: Antibacterial activity against Pseudomonas aeruginosa isolate 988 by microdilution method; format: functional
[9] = Half-life in Pseudomonas aeruginosa ATCC 27853 infected neutropenic ICR mouse at 10 mg/kg, sc administered as single dose 2 hrs postinfection; format: ADME, organism-based; design: dose 10 mg/kg, route subcutaneous; details: in vivo
Method in brief: (§3)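 Neutropenic mice (cyclophosphamide ip 150 and 100 mg/kg, 4 and 1 days before inoculation) with uranyl nitrate 5 mg/kg ip 3 days before, for renal impairment. Thigh infection with ATCC 27853 at 10⁶ CFU/ml, 0.1 ml per thigh. Single sc doses 2 h later. Intracardiac blood from 6–12 mice per time point, eight time points over 4 h. Serum assayed by HPLC (linear 0.5–40 μg/ml). One-compartment first-order fit.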

[10] = fT>MIC in human infected with Pseudomonas aeruginosa isolate 1060 at 500 mg administered as 1 hr infusion; format: functional
[11] = fT>MIC in human infected with Pseudomonas aeruginosa isolate 927 at 500 mg administered as 1 hr infusion; format: functional
[12] = fT>MIC in human infected with Pseudomonas aeruginosa isolate 1005 at 500 mg administered as 4 hr infusion; format: functional
[13] = fT>MIC in neutropenic mouse thigh infection model at 4 to 8 ug/ml after 24 hrs; format: functional; method in brief: as §2
Pseudomonas aeruginosa [14] = experiment: Antibacterial activity against Pseudomonas aeruginosa isolate 869 by microdilution method; format: functional
[15] = fT>MIC in human infected with Pseudomonas aeruginosa isolate 993 at 500 mg administered as 1 hr infusion; format: functional
Pseudomonas aeruginosa [16] = experiment: Antibacterial activity against Pseudomonas aeruginosa isolate 944 at 4 ug/ml after 24 hrs; format: functional, organism-based
[17] = fT>MIC in human infected with Pseudomonas aeruginosa isolate 896 at 500 mg administered as 1 hr infusion; format: functional
[18] = fT>MIC in human infected with Pseudomonas aeruginosa isolate 988 at 500 mg administered as 1 hr infusion; format: functional
[19] = fT>MIC in neutropenic mouse infected with Pseudomonas aeruginosa isolate 869 at 500 mg administered as 4 hr infusion; format: functional; method in brief: as §1
[20] = fT>MIC in human infected with Pseudomonas aeruginosa isolate 979 at 500 mg administered as 1 hr infusion; format: functional
Pseudomonas aeruginosa [21] = experiment: Antibacterial activity against Pseudomonas aeruginosa isolate 931 at 4 ug/ml after 24 hrs; format: functional, organism-based
[22] = Cmax in healthy human at 500 mg administered as 1 hr infusion; format: ADME, organism-based; design: dose 500 mg; details: in vivo, iv
[23] = fT>MIC in human infected with Pseudomonas aeruginosa isolate 944 at 500 mg administered as 4 hr infusion; format: functional
[24] = fT>MIC in neutropenic mouse infected with Pseudomonas aeruginosa isolate 1036 at 500 mg administered as 1 hr infusion; format: functional
[25] = Cmax in Pseudomonas aeruginosa ATCC 27853 infected neutropenic ICR mouse at 500 mg administered as 1 hr infusion; format: ADME, organism-based; design: dose 500 mg; details: in vivo, iv
[26] = fT>MIC in neutropenic mouse infected with Pseudomonas aeruginosa isolate 1036 at 500 mg administered as 4 hr infusion; format: functional; method in brief: as §1
[27] = fT>MIC in human infected with Pseudomonas aeruginosa isolate 1082 at 500 mg administered as 4 hr infusion; format: functional
[28] = fT>MIC in neutropenic mouse infected with Pseudomonas aeruginosa isolate 1029 at 500 mg administered as 1 hr infusion; format: functional
[29] = AUC in Pseudomonas aeruginosa ATCC 27853 infected neutropenic ICR mouse at 500 mg administered as 4 hr infusion; format: ADME, organism-based; details: plasma, iv
Pseudomonas aeruginosa [30] = experiment: Antibacterial activity against Pseudomonas aeruginosa isolate 935 by microdilution method; format: functional
Method in brief: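 CLSI broth microdilution in cation-adjusted Mueller-Hinton broth (20–25 mg/liter Ca, 10–12.5 mg/liter Mg). Standard inoculum 10⁵ CFU/ml, incubated in ambient air. Clinical hospital isolates.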

[31] = Half-life in Pseudomonas aeruginosa ATCC 27853 infected neutropenic ICR mouse at 150 mg/kg, sc administered as single dose 2 hrs postinfection; format: ADME, organism-based; design: dose 150 mg/kg, route subcutaneous; details: in vivo; method in brief: as §3
[32] = AUC (0 to 24 hrs) in Pseudomonas aeruginosa ATCC 27853 infected neutropenic ICR mouse at 50 mg/kg, sc administered as single dose 2 hrs postinfection; format: ADME, organism-based; design: time < 24 hr, dose 50 mg/kg, route subcutaneous; details: plasma; method in brief: as §3
[33] = fT>MIC in neutropenic mouse infected with Pseudomonas aeruginosa isolate 1082 at 500 mg administered as 1 hr infusion; format: functional; method in brief: as §2
Pseudomonas aeruginosa [34] = experiment: Antibacterial activity against Pseudomonas aeruginosa isolate at 8 to 16 ug/ml after 24 hrs; format: functional, organism-based
Pseudomonas aeruginosa [35] = experiment: Antibacterial activity against Pseudomonas aeruginosa isolate 936 by microdilution method; format: functional
[36] = fT>MIC in neutropenic mouse infected with Pseudomonas aeruginosa isolate 993 at 500 mg administered as 1 hr infusion; format: functional; method in brief: as §2
[37] = fT>MIC in human infected with Pseudomonas aeruginosa isolate 936 at 500 mg administered as 1 hr infusion; format: functional
[38] = fT>MIC in neutropenic mouse infected with Pseudomonas aeruginosa isolate 931 at 500 mg administered as 1 hr infusion; format: functional; method in brief: as §2
[39] = Cmax in Pseudomonas aeruginosa ATCC 27853 infected neutropenic ICR mouse at 5.5, 2.25, 4.5, 4.5, 4.5, 4.5, 0.75, and 0.375 mg/kg given at 0, 0.5, 1.5, 2.5, 3.5, 4.5, 6, and 7.5 h over 24 h; format: ADME, organism-based; design: dose 0.375 mg/kg; details: in vivo
Pseudomonas aeruginosa [40] = experiment: Antibacterial activity against Pseudomonas aeruginosa isolate 1058 by microdilution method; format: functional
Pseudomonas aeruginosa [41] = experiment: Antibacterial activity against Pseudomonas aeruginosa isolate 1050 by fractionation study; format: functional

Which results are given for C[C@@H](O)[C@H]1C(=O)N2C(C(=O)O)=C(S[C@@H]3CN[C@H](CNS(N)(=O)=O)C3)[C@H](C)[C@H]12 [DORIPENEM]?
MIC (Pseudomonas aeruginosa [1]): 0.25 µg/mL (≈ 0.595 µM); fT>MIC [2]: 0%; fT>MIC [3]: 90%; fT>MIC [4]: 82.5%; fT>MIC [5]: 30%; fT>MIC [6]: 0%; fT>MIC [7]: 100%; MIC (Pseudomonas aeruginosa [8]): 8 µg/mL (≈ 19 µM); half-life [9]: 24.6 min; fT>MIC [10]: 27.5%; fT>MIC [11]: 7.5%; fT>MIC [12]: 80%; fT>MIC [13]: 20%; MIC (Pseudomonas aeruginosa [14]): 0.25 µg/mL (≈ 0.595 µM); fT>MIC [15]: 100%; Activity (Pseudomonas aeruginosa [16]): inactive; fT>MIC [17]: 17.5%; fT>MIC [18]: 17.5%; fT>MIC [19]: 100%; fT>MIC [20]: 40%; Activity (Pseudomonas aeruginosa [21]): inactive; Cmax [22]: 21800 ng/mL; fT>MIC [23]: 55%; fT>MIC [24]: 42.5%; Cmax [25]: 28400 ng/mL; fT>MIC [26]: 70%; fT>MIC [27]: 80%; fT>MIC [28]: 100%; AUC at 4 h [29]: 34400 ng·h/mL; MIC (Pseudomonas aeruginosa [30]): 1 µg/mL (≈ 2.38 µM); half-life [31]: 26.4 min; AUC(0-t) at 24 h [32]: 62400 ng·h/mL; fT>MIC [33]: 55%; Activity (Pseudomonas aeruginosa [34]): inactive; MIC (Pseudomonas aeruginosa [35]): 8 µg/mL (≈ 19 µM); fT>MIC [36]: 100%; fT>MIC [37]: 17.5%; fT>MIC [38]: 30%; Cmax [39]: 7990 ng/mL; MIC (Pseudomonas aeruginosa [40]): 2 µg/mL (≈ 4.76 µM); MIC (Pseudomonas aeruginosa [41]): 4 µg/mL (≈ 9.51 µM)
